ChEMBL document CHEMBL2203225, “Dehydrozingerone, a structural analogue of curcumin, induces cell-cycle arrest at the G2/M phase and accumulates intracellular ROS in HT-29 human colon cancer cells” (J Nat Prod, 2012)
Active and inactive are the calls of the source. No cut-off for these calls is given here.

Columns and labels:
HT-29 [1] = test: Cytotoxicity against human HT-29 cells assessed as growth inhibition after 72 hrs by WST-8 assay; assay type: functional
Procedure, shortened: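 Viability read by WST-8 (Cell Counting Kit-8) after 72 h incubation of HT-29 cells with compound. Cells cultured in DMEM with 10% FBS at 37 °C, 5% CO₂. Means ± SD, n = 3.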

HT-29 [2] = test: Induction of ROS generation in human HT-29 cells at > 250 uM after 24 hrs by FACS flow cytometry; assay type: functional, cell-based
HT-29 [3] = test: Cell cycle arrest in human HT-29 cells assessed as ROS-stimulated accumulation at G2/M phase at 62.5 to 250 uM after 24 hrs by propidium iodide based FACS flow cytometry
HT-29 [4] = test: Cytotoxicity against human HT-29 cells assessed as dead cells at GI70 concentration after 72 hrs by WST-8 assay; assay type: functional
Procedure, shortened: (§1)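 HT-29 colon cancer cells grown in DMEM with 10% FBS, 2 mM glutamine, penicillin and streptomycin at 37 °C, 5% CO2. Cells exposed to compound or vehicle (0.1% DMSO) for 72 h. Live and dead cells were counted by ViaCount staining on a Guava EasyCyte Plus flow cytometer, and percent dead cells was calculated. Mean ± SD, n = 3.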

HT-29 [5] = test: Cytotoxicity against human HT-29 cells assessed as dead cells at > 31.3 uM after 72 hrs by […]; assay type: functional; procedure, shortened: as §1
HT-29 [6] = test: Cell cycle arrest in human HT-29 cells assessed as accumulation at G2/M phase at 250 uM after 24 hrs by propidium iodide based FACS flow cytometry; assay type: functional
Procedure, shortened: (§2)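 HT-29 cells exposed 24 h to 125, 250 or 500 μM, with 0.1% DMSO as vehicle control. Permeabilized with 0.1% Triton X-100, stained with 100 μg/mL PI and analysed by FACSCalibur for G1/S/G2/M percentages. Means ± SD, n = 3; significance tested against DMSO control.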

WI-38 [7] = test: Cytotoxicity against human WI38 cells assessed as growth inhibition after 72 hrs by WST-8 assay; assay type: cell-based; conditions: wi-38, 72 h
WI-38 [8] = test: Cell cycle arrest in human WI38 cells assessed as ROS-stimulated accumulation at G2/M phase at 250 uM after 24 hrs by propidium iodide based FACS flow cytometry in presence of N-acetyl-L-cysteine; conditions: wi-38, 24 h
HCT-15 [9] = test: Cell cycle arrest in human HCT15 cells assessed as ROS-stimulated accumulation at G2/M phase after 24 hrs by propidium iodide based FACS flow cytometry in presence of alpha-tocopherol; assay type: functional
HCT-15 [10] = test: Cell cycle arrest in human HCT15 cells assessed as ROS-stimulated accumulation at G2/M phase after 24 hrs by propidium iodide based FACS flow cytometry in presence of L-ascorbic acid; assay type: functional
HCT-15 [11] = test: Cell cycle arrest in human HCT15 cells assessed as ROS-stimulated accumulation at G2/M phase after 24 hrs by propidium iodide based FACS flow cytometry in presence of N-acetyl-L-cysteine; assay type: functional
HCT-116 [12] = test: Cell cycle arrest in human HCT116 cells assessed as ROS-stimulated accumulation at G2/M phase after 24 hrs by propidium iodide based FACS flow cytometry in presence of alpha-tocopherol; assay type: functional
HCT-116 [13] = test: Cell cycle arrest in human HCT116 cells assessed as ROS-stimulated accumulation at G2/M phase after 24 hrs by propidium iodide based FACS flow cytometry in presence of L-ascorbic acid; assay type: functional
HCT-116 [14] = test: Cell cycle arrest in human HCT116 cells assessed as ROS-stimulated accumulation at G2/M phase after 24 hrs by propidium iodide based FACS flow cytometry in presence of N-acetyl-L-cysteine; assay type: functional
HCT-15 [15] = test: Cytotoxicity against human HCT15 cells assessed as growth inhibition after 72 hrs by WST-8 assay; assay type: functional, cell-based
HCT-116 [16] = test: Cytotoxicity against human HCT116 cells assessed as growth inhibition after 72 hrs by WST-8 assay; assay type: functional, cell-based
HT-29 [17] = test: Cell cycle arrest in human HT-29 cells assessed as ROS-stimulated accumulation at G2/M phase at 125 to 500 uM after 24 hrs by propidium iodide based FACS flow cytometry in presence of N-acetyl-L-cysteine; assay type: functional
Procedure, shortened: (§3)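 HT-29 cells grown in DMEM with 10% FBS and 2 mM glutamine at 37 °C, 5% CO₂, treated 24 h, then permeabilized with 0.1% Triton X-100. Stained with 100 μg/mL propidium iodide and analysed for G1, S and G2/M fractions by FACSCalibur flow cytometry. Data are means ± SD, n = 3, versus 0.1% DMSO control.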

HT-29 [18] = test: Cell cycle arrest in human HT-29 cells assessed as ROS-stimulated increase in p21 at 250 to 500 uM after 24 hrs by Western blotting in presence of N-acetyl-L-cysteine; assay type: functional, cell-based
HT-29 [19] = test: Cell cycle arrest in human HT-29 cells transfected with p21 siRNA assessed as accumulation at G2/M phase at 500 uM after 24 hrs by propidium iodide based FACS flow cytometry; assay type: functional
Procedure, shortened: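 HT-29 cells transiently transfected for 24 h with 10 nM p21 or negative-control siRNA using Lipofectamine RNAiMAX, alongside 24 h exposure to 500 μM or 0.1% DMSO. Cells were PI-stained and cell-cycle phases quantified by flow cytometry. Means ± SD, n = 3, versus DMSO-treated control.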

HT-29 [20] = test: Upregulation of p21 gene expression in human HT-29 cells assessed as decrease in phosphorylated CDK1 at Thr161 at 500 uM after 24 hrs by Western blotting; assay type: functional, cell-based
Procedure, shortened: (§4)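 HT-29 cells treated 24 h or given 0.1% DMSO, then lysed in 50 mM Tris-HCl with 1% SDS and protease inhibitors. Blots were blocked in 5% skim milk/TBST for 1 h at RT and probed with primary antibody for 1 h at RT. Detection by ECL, with β-actin as loading control.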

HT-29 [21] = test: Upregulation of p21 gene expression in human HT-29 cells at > 250 uM after 24 hrs by Western blotting; assay type: functional, cell-based; procedure, shortened: as §4
HT-29 [22] = test: Upregulation of Cyclin B gene expression in human HT-29 cells at 125 to 500 uM after 24 hrs by Western blotting; assay type: functional, cell-based; procedure, shortened: as §4
HT-29 [23] = test: Upregulation of CDK1 gene expression in human HT-29 cells at 125 to 500 uM after 24 hrs by Western blotting; assay type: functional, cell-based; procedure, shortened: as §4
HT-29 [24] = test: Cell cycle arrest in human HT-29 cells assessed as accumulation at G2/M phase at > 250 uM after 24 hrs by propidium iodide based FACS flow cytometry relative to control; assay type: functional; procedure, shortened: as §2
HT-29 [25] = test: Cytotoxicity against human HT-29 cells assessed as dead cells at 1000 uM after 72 hrs by […]; assay type: functional; procedure, shortened: as §1
HT-29 [26] = test: Cytotoxicity against human HT-29 cells assessed as dead cells at 500 uM after 72 hrs by […]; assay type: functional; procedure, shortened: as §1
HT-29 [27] = test: Cell cycle arrest in human HT-29 cells assessed as ROS-stimulated accumulation at G2/M phase after 24 hrs by propidium iodide based FACS flow cytometry in presence of L-ascorbic acid; assay type: functional; procedure, shortened: as §3
HT-29 [28] = test: Cell cycle arrest in human HT-29 cells assessed as ROS-stimulated accumulation at G2/M phase after 24 hrs by propidium iodide based FACS flow cytometry in presence of alpha-tocopherol; assay type: functional; procedure, shortened: as §3
HT-29 [29] = test: Cell cycle arrest in human HT-29 cells assessed as ROS-stimulated accumulation at G2/M phase after 24 hrs by propidium iodide based FACS flow cytometry in presence of MnTBAP; assay type: functional; procedure, shortened: as §3
HT-29 [30] = test: Cell cycle arrest in human HT-29 cells assessed as ROS-stimulated accumulation at G2/M phase after 24 hrs by propidium iodide based FACS flow cytometry in presence of PEG-penetreated catalase; assay type: functional; procedure, shortened: as §3
HT-29 [31] = test: Cell cycle arrest in human HT-29 cells assessed as ROS-stimulated accumulation at G2/M phase after 24 hrs by propidium iodide based FACS flow cytometry in presence of SOD; assay type: functional; procedure, shortened: as §3

COc1ccc(/C=C/C(C)=O)cc1O
growth inhibition (GI) (HT-29 [1]): Active
Activity (HT-29 [2]): Active
Activity (HT-29 [3]): Active

COc1cccc(/C=C/C(C)=O)c1O
growth inhibition (GI) (HT-29 [1]): Active
Activity (HT-29 [2]): Active
Activity (HT-29 [3]): Active

COc1cc(/C=C/C(=O)CC(=O)/C=C/c2ccc(O)c(OC)c2)ccc1O [CURCUMIN]
Activity (HT-29 [4]): 45%
Activity (HT-29 [5]): 84%

COc1cc(/C=C/C(C)=O)ccc1O [DEHYDROZINGERONE]
growth inhibition (GI) (HT-29 [1]): Active
Activity (HT-29 [6]): Active
Activity (WI-38 [7]): Toxic
Activity (WI-38 [8]): Toxic
Activity (HCT-15 [9]): Active
Activity (HCT-15 [10]): Active
Activity (HCT-15 [11]): inactive
Activity (HCT-116 [12]): Active
Activity (HCT-116 [13]): Active
Activity (HCT-116 [14]): inactive
growth inhibition (GI) (HCT-15 [15]): Active
growth inhibition (GI) (HCT-116 [16]): Active
Activity (HT-29 [17]): inactive
Activity (HT-29 [18]): inactive
Activity (HT-29 [2]): Active
Activity (HT-29 [19]): inactive
Activity (HT-29 [20]): Active
Activity (HT-29 [21]): Active
Activity (HT-29 [22]): inactive
Activity (HT-29 [23]): inactive
fold change (FC) (HT-29 [24]): 2
Activity (HT-29 [4]): 11%
Activity (HT-29 [25]): 37%
Activity (HT-29 [26]): 22%
Activity (HT-29 [27]): Active
Activity (HT-29 [28]): Active
Activity (HT-29 [29]): Active
Activity (HT-29 [30]): Active
Activity (HT-29 [31]): Active
Activity (HT-29 [3]): Active
